Entries after “also recorded” stand apart in the source; their conditions may differ.

For one data set, the system named is normal cell lines. The following applies: cited from earlier work.
For data set [1], the target named is α-Glucosidase (derived from Saccharomyces cerevisiae; EC3.2.1.20) (Saccharomyces cerevisiae, UniProt P53341). The data set can be described thus: In vitro α-glucosidase inhibitory study. In kind it is biochemical.
Data set [2] has as its target T1, α-glucosidase (Saccharomyces cerevisiae, UniProt P53341). Kind of data set: Kinetic studies of α-glucosidase. It is filed as biochemical.
The target in data set [3] is T1, α-glucosidase. The data set can be described thus: Fluorescence spectroscopy measurements. It is filed as binding. Conditions: 0–500 nM, excitation 280 nm, phosphate buffer pH 6.8. A digest of the protocol:
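Fixed amount of yeast α-glucosidase in 3.0 ml with test compound at 0–500 nM, equilibrated 10 min. Steady-state emission spectra recorded 300–500 nm with excitation at 280 nm in a 1.0 cm quartz cell. Buffer-only spectra without enzyme subtracted as background.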

Data set [4] concerns the target T1, α-glucosidase. Kind of data set: Thermodynamic analysis of the binding of compound 8g to α-glucosidase. In short, it runs like this: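 Fluorescence intensity of yeast α-glucosidase at 340 nm followed over 298–338 K, with or without test compound (pH 6.8), under a two-state N↔U model. Denatured fraction, apparent K and ΔG° = −RT ln K were calculated, then fitted to the integrated Gibbs–Helmholtz equation (ΔCp 11.6 kJ/mol K). This gave Tm (half-denatured), ΔH°m and ΔS°m, with ΔH = TmΔS.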

In a further data set the test system is male Wistar rats. The data set can be described thus: In vivo hypoglycemic activity assay. Further details: species or system rat. Conditions: for blood glucose effect (area under curve) vs negative control: sucrose 7.5 g/kg, one-way ANOVA. A digest of the protocol:
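Sucrose 7.5 g/kg was given 30 min later. Tail-vein glucose measured by glucometer at 0, 30, 45, 60 and 120 min. Area under curve compared by one-way ANOVA; mean ± SD.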

Data set [5] deals with T1, α-glucosidase. Conditions: read-out: α-glucosidase IC50; Fig. 1; cited from earlier work.
Data set [6] has as its target T1, α-glucosidase. The following applies: kinetic studies; cited from earlier work.
For data set [7] the following is noted: cited from earlier work.

α-Glucosidase (derived from Saccharomyces cerevisiae; EC3.2.1.20), sequence (P53341 whole entry): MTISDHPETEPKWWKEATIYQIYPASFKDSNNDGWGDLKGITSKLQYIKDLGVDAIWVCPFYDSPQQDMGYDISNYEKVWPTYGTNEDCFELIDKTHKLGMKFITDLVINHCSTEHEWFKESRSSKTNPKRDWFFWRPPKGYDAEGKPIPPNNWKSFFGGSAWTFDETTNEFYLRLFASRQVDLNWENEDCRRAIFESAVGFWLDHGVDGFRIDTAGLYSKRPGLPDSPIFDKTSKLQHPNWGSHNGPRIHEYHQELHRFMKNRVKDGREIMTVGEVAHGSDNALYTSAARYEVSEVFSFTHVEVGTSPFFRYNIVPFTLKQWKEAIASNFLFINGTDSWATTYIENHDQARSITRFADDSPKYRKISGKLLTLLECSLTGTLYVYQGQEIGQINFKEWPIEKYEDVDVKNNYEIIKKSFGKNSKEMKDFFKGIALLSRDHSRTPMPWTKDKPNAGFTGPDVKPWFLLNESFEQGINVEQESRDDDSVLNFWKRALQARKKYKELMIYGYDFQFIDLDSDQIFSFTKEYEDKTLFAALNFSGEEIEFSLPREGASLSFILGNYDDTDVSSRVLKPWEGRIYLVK
T1 sequence (P53341 whole entry): as above

As to `O=C(NN=Cc1cn(-c2ccccc2)nc1-c1ccc([N+](=O)[O-])cc1)c1cc2ccccc2o1` [B, N’-((3-(4-nitrophenyl)−1-phenyl-1H-pyrazol-4-yl)methylene)benzofuran-2-carbohydrazide], in the data set on normal cell lines, the “cytotoxicity to normal cell lines” value is “non-toxic”.
As a reminder, the IC50 is the concentration at which inhibition is half-maximal. Take `O=C(NN=CC(O)C(O)C(O)C(O)CO)c1cc(-c2ccccc2)[nH]n1` (stereo not drawn) [Compound 8a, N’-(2,3,4,5,6-Pentahydroxyhexylidene)−5-phenyl-1H-pyrazole-3-carbohydrazide]: half-maximal inhibition in [1] (IC50) required 1.2 µM.
`O=C(NN=CC(O)C(O)C(O)C(O)CO)c1cc(-c2ccccc2F)[nH]n1` (stereo not drawn) [Compound 8b, 5-(2-Fluorophenyl)-N’-(2,3,4,5,6-pentahydroxyhexylidene)−1H-pyrazole-3-carbohydrazide] showed an IC50 in data set [1] of 53.9 ± 1.2 µM.
Consider `O=C(NN=CC(O)C(O)C(O)C(O)CO)c1cc(-c2ccccc2Cl)[nH]n1` (stereo not drawn) [Compound 8c, 5-(2-Chlorophenyl)-N’-(2,3,4,5,6-pentahydroxyhexylidene)−1H-pyrazole-3-carbohydrazide], for which the IC50 in [1] was found to be 4.2 ± 0.1 µM.
The same measure, in the same setting: for `O=C(NN=CC(O)C(O)C(O)C(O)CO)c1cc(-c2ccc(F)cc2)[nH]n1` (stereo not drawn) [Compound 8d, 5-(4-Fluorophenyl)-N’-(2,3,4,5,6-pentahydroxyhexylidene)−1H-pyrazole-3-carbohydrazide] the value was 60.6 ± 1 µM; for `O=C(NN=CC(O)C(O)C(O)C(O)CO)c1cc(-c2ccc(Cl)cc2)[nH]n1` (stereo not drawn) [Compound 8e, 5-(4-Chlorophenyl)-N’-(2,3,4,5,6-pentahydroxyhexylidene)−1H-pyrazole-3-carbohydrazide], 1 µM.
For the compound `O=C(NN=CC(O)C(O)C(O)C(O)CO)c1cc(-c2ccc(Br)cc2)[nH]n1` (stereo not drawn) [Compound 8f, 5-(4-Bromophenyl)-N’-(2,3,4,5,6-pentahydroxyhexylidene)−1H-pyrazole-3-carbohydrazide], 35.2 ± 0.5 µM corresponded to half-maximal inhibition in [1] (IC50).
What is called Ki is a measure of affinity in units of concentration, obtained from inhibition or displacement. Regarding `O=C(NN=CC(O)C(O)C(O)C(O)CO)c1cc(-c2ccc(Cl)cc2Cl)[nH]n1` (stereo not drawn) [Compound 8g, 5-(2,4-Dichlorophenyl)-N’-(2,3,4,5,6-pentahydroxyhexylidene)−1H-pyrazole-3-carbohydrazide], the IC50 in data set [1] stood at 0.5 µM. Also, the “inhibition of α-glucosidase, times more potently than acarbose” value in data set [1] (relative to acarbose) amounted to 1500 times. The compound also gave a Ki at α-glucosidase [2] of 0.46 µM. Besides, at α-glucosidase [2] (Lineweaver-Burk plot: Km increased, Vmax unchanged), the type of inhibition result is reported as “competitive manner; also recorded: competitive inhibitor”. Also, on α-glucosidase [3], the “fluorescence intensity of α-glucosidase” value was “increased intensity”. Also, the “shift in the emission wavelength (λmax 340 nm)” value on α-glucosidase [3] is “did not show significant shift”. In addition, the results for the “Tm of α-glucosidase” value at α-glucosidase [4] (60 nM compound), on α-glucosidase [4] (250 nM compound) and on α-glucosidase [4] (500 nM compound) were 314 K, 309 K and 304 K, respectively. In addition, the “ΔSm° of α-glucosidase denaturation” value was 328.6 J mol^−1 K^−1 on α-glucosidase [4] (60 nM compound), 466.9 J mol^−1 K^−1 at α-glucosidase [4] (250 nM compound) and 516.4 J mol^−1 K^−1 at α-glucosidase [4] (500 nM compound). Besides, the “ΔHm° of α-glucosidase denaturation” value at α-glucosidase [4] (500 nM compound) turned out to be 37.55 kcal/mol. Moreover, the “blood sugar levels in rats” value with male Wistar rats (doses comparable to acarbose) is given as “capable of lowering blood sugar levels; also recorded: effectively reduced”. In addition, the “blood glucose effect (area under curve) vs negative control” value in the data set on male Wistar rats (rat, oral 2.5 mg/kg) is reported as “did not significantly differ”; in the data set on male Wistar rats (rat, oral 5 mg/kg, p-value < 0.05), “significantly different”; in the data set on male Wistar rats (rat, oral 10 mg/kg, p-value < 0.05), “significantly different”. The “effectiveness of 5 and 10 mg/kg doses vs each other and vs acarbose (5 mg/kg)” value in the data set with male Wistar rats (rat, oral, sucrose tolerance test) is recorded as “did not significantly differ”.
For the compound `O=C(NN=CC(O)C(O)C(O)C(O)CO)c1cc(-c2ccc([N+](=O)[O-])cc2)[nH]n1` (stereo not drawn) [Compound 8h, 5-(4-Nitrophenyl)-N’-(2,3,4,5,6-pentahydroxyhexylidene)−1H-pyrazole-3-carbohydrazide], in data set [1], the IC50 was found to be 80.5 ± 0.7 µM.
For the compound `Cc1cccc(-c2cc(C(=O)NN=CC(O)C(O)C(O)C(O)CO)n[nH]2)c1` (stereo not drawn) [Compound 8i, N’-(2,3,4,5,6-Pentahydroxyhexylidene)−5-(m-tolyl)−1H-pyrazole-3-carbohydrazide], the IC50 in data set [1] was 12.1 ± 0.5 µM.
`Cc1ccc(-c2cc(C(=O)NN=CC(O)C(O)C(O)C(O)CO)n[nH]2)cc1` (stereo not drawn) [Compound 8j, N’-(2,3,4,5,6-Pentahydroxyhexylidene)−5-(p-tolyl)−1H-pyrazole-3-carbohydrazide] came in with an IC50 in data set [1] of 36.4 ± 0.2 µM.
`COc1cccc(-c2cc(C(=O)NN=CC(O)C(O)C(O)C(O)CO)n[nH]2)c1` (stereo not drawn) [Compound 8k, 5-(3-Methoxyphenyl)-N’-(2,3,4,5,6-pentahydroxyhexylidene)−1H-pyrazole-3-carbohydrazide] returned an IC50 in data set [1] of 2.3 µM.
For the compound `COc1ccc(-c2cc(C(=O)NN=CC(O)C(O)C(O)C(O)CO)n[nH]2)cc1` (stereo not drawn) [Compound 8l, 5-(4-Methoxyphenyl)-N’-(2,3,4,5,6-pentahydroxyhexylidene)−1H-pyrazole-3-carbohydrazide], in data set [1], the IC50 is 2.3 µM.
`COc1ccc(-c2cc(C(=O)NN=CC(O)C(O)C(O)C(O)CO)n[nH]2)cc1OC` (stereo not drawn) [Compound 8m, 5-(3,4-Dimethoxyphenyl)-N’-(2,3,4,5,6-pentahydroxyhexylidene)−1H-pyrazole-3-carbohydrazide]: the IC50 in data set [1] is 438.6 ± 0.1 µM.
Regarding `O=C(Cn1c(-c2ccc(Cl)cc2)nc2ccccc2c1=O)NN=Cc1cn(-c2ccccc2)nc1-c1ccc(Br)cc1` [E, N’-((3-(4-bromophenyl)−1-phenyl-1H-pyrazol-4-yl)methylene)−2-(2-(4-chlorophenyl)−4-oxoquinazolin-3(4H)-yl)acetohydrazide], the IC50 at α-glucosidase [5] is 60.5 µM. Besides, on α-glucosidase [6], the “mechanism of α-glucosidase inhibition” value is recorded as “competitive mechanism”.
Regarding `COc1ccc(/C=C/c2cc(O)cc(OC3OC(CO)C(O)C(O)C3O)c2)cc1O` (stereo not drawn) [F, 2-(3-hydroxy-5-((E)−3-hydroxy-4-methoxystyryl)phenoxy)−6-(hydroxymethyl)tetrahydro-2H-pyran-3,4,5-triol], in data set [7], the bioavailability result was “very low” and the toxic effects result is recorded as “no toxic effects”.
For the compound `O=C(NNC1OC(CO)C(O)C(O)C1O)c1cc(-c2ccccc2)on1` (stereo not drawn) [H, 5-phenyl-N’-(3,4,5-trihydroxy-6-(hydroxymethyl)tetrahydro-2H-pyran-2-yl)isoxazole-3-carbohydrazide], on α-glucosidase [5], the IC50 is 292 µM.
